According to ChEMBL document CHEMBL1155236, “Identification of biphenyl-based hybrid molecules able to decrease the intracellular level of Bcl-2 protein in Bcl-2 overexpressing leukemia cells” (J Med Chem, 2009):
Values belong to the molecule of their own block, whether it stands above or below them. Calls of active or inactive are those of the source. The rule behind the calls is not given here.

Columns and labels:
K562 [1] = assay: Cell cycle arrest in human K562 cells by accumulation at G2/M phase at 130 uM after 72 hrs using propidium iodide staining by FACS; format: functional
In short: (§1)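 K562 cells treated for 24, 48 or 72 h. Cells stained with propidium iodide and cell-cycle phase distribution analysed by flow cytometry against untreated cells. The sub-G0–G1 peak was taken as apoptotic.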

K562 [2] = assay: Cell cycle arrest in human K562 cells by accumulation at G1 phase at 130 uM after 48 hrs using propidium iodide staining by FACS; format: functional; in short: as §1
K562 [3] = assay: Cell cycle arrest in human K562 cells by accumulation at S phase at 130 uM after 72 hrs using propidium iodide staining by FACS; format: functional; in short: as §1
K562 [4] = assay: Cell cycle arrest in human K562 cells by accumulation at A phase at 130 uM after 24 hrs using propidium iodide staining by FACS; format: functional; in short: as §1
HL-60 [5] = assay: Antiproliferative activity against human HL60 cells after 48 hrs by trypan blue method; format: functional, cell-based; conditions: HL-60, 48 h
In short: (§2)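 Growth inhibition read by counting cells with an automatic cell counter after 48 h of compound exposure. IC50 is the concentration inhibiting 50% of cell growth.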

K562 [6] = assay: Cell cycle arrest in human K562 cells by accumulation at S phase at 130 uM after 48 hrs using propidium iodide staining by FACS; format: functional; in short: as §1
K562 [7] = assay: Antiproliferative activity against human K562 cells after 48 hrs by trypan blue method; format: functional, cell-based; conditions: K562, 48 h; in short: as §2
K562 [8] = assay: Cell cycle arrest in human K562 cells by accumulation at G2/M phase at 130 uM after 48 hrs using propidium iodide staining by FACS; format: functional; in short: as §1
K562 [9] = assay: Cell cycle arrest in human K562 cells by accumulation at A phase at 130 uM after 72 hrs using propidium iodide staining by FACS; format: functional; in short: as §1
K562 [10] = assay: Cell cycle arrest in human K562 cells by accumulation at S phase at 130 uM after 24 hrs using propidium iodide staining by FACS; format: functional; in short: as §1
K562 [11] = assay: Cell cycle arrest in human K562 cells by accumulation at G1 phase at 130 uM after 72 hrs using propidium iodide staining by FACS; format: functional; in short: as §1
K562 [12] = assay: Cell cycle arrest in human K562 cells by accumulation at G1 phase at 130 uM after 24 hrs using propidium iodide staining by FACS; format: functional; in short: as §1
K562 [13] = assay: Cell cycle arrest in human K562 cells by accumulation at G2/M phase at 130 uM after 24 hrs using propidium iodide staining by FACS; format: functional; in short: as §1
K562 [14] = assay: Cell cycle arrest in human K562 cells by accumulation at A phase at 130 uM after 48 hrs using propidium iodide staining by FACS; format: functional; in short: as §1
K562 [15] = assay: Induction of apoptosis in human K562 cells assessed as morphological changes after 48 hrs by annexin V assay; format: functional, cell-based; conditions: K562, 48 h, read-out: AC50
In short: (§3)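 HL60 or K562 cells treated for 48 h. Apoptosis scored by morphological assay and annexin V test. AC50 is the concentration inducing apoptosis in 50% of cells.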

HL-60 [16] = assay: Induction of apoptosis in human HL60 cells assessed as morphological changes after 48 hrs by annexin V assay; format: functional, cell-based; conditions: HL-60, 48 h; in short: as §3
K562 [17] = assay: Cell cycle arrest in human K562 cells by accumulation at G1 phase at 30 uM after 48 hrs using propidium iodide staining by FACS; format: functional; in short: as §1
K562 [18] = assay: Cell cycle arrest in human K562 cells by accumulation at G1 phase at 30 uM after 24 hrs using propidium iodide staining by FACS; format: functional; in short: as §1
K562 [19] = assay: Cell cycle arrest in human K562 cells by accumulation at G2/M phase at 30 uM after 48 hrs using propidium iodide staining by FACS; format: functional; in short: as §1
K562 [20] = assay: Cell cycle arrest in human K562 cells by accumulation at sub-G1 (apoptotic) phase at 30 uM after 24 hrs using propidium iodide staining by FACS; format: functional; in short: as §1
K562 [21] = assay: Cell cycle arrest in human K562 cells by accumulation at sub-G1 (apoptotic) phase at 30 uM after 72 hrs using propidium iodide staining by FACS; format: functional; in short: as §1
K562 [22] = assay: Cell cycle arrest in human K562 cells by accumulation at sub-G1 (apoptotic) phase at 30 uM after 48 hrs using propidium iodide staining by FACS; format: functional; in short: as §1
HL-60 [23] = assay: Induction of apoptosis in human HL60 cells assessed as induction of cell differentiation marker CD11c expression at 10 uM after 120 hrs by flow cytometry; format: functional, cell-based
In short: (§4)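 HL60 or K562 cells exposed to 10 μM compound or no compound (control) for 120 h (5 days). Surface CD11c and CD61 read by flow cytometry with PE- or FITC-conjugated monoclonal antibodies. Treated cells compared with untreated cells.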

K562 [24] = assay: Cell cycle arrest in human K562 cells by accumulation at G1 phase at 30 uM after 72 hrs using propidium iodide staining by FACS; format: functional; in short: as §1
K562 [25] = assay: Cell cycle arrest in human K562 cells by accumulation at S phase at 30 uM after 72 hrs using propidium iodide staining by FACS; format: functional; in short: as §1
K562 [26] = assay: Induction of apoptosis in human K562 cells assessed as induction of cell differentiation marker CD11c expression at 10 uM after 120 hrs by flow cytometry; format: functional, cell-based; in short: as §4
K562 [27] = assay: Induction of apoptosis in human K562 cells assessed as decrease in Bcl-2 expression at 30 uM after 24 hrs by flow cytometry; format: functional; design: scale not given: the % may be the effect or the level left
In short: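 K562 cells cultured 24 h with compound at 30 μM or without (control). Intracellular Bcl-2 read by flow cytometry after staining with FITC-conjugated anti-Bcl-2 monoclonal antibody. Treated histograms compared with control histograms.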

K562 [28] = assay: Cell cycle arrest in human K562 cells by accumulation at G2/M phase at 30 uM after 72 hrs using propidium iodide staining by FACS; format: functional; in short: as §1
K562 [29] = assay: Cell cycle arrest in human K562 cells by accumulation at G2/M phase at 30 uM after 24 hrs using propidium iodide staining by FACS; format: functional; in short: as §1
[30] = Cytotoxicity against human lymphocytes after 48 hrs by trypan blue method; format: cell-based; conditions: Lymphocyte, read-out: IC50; in short: as §2
HL-60 [31] = assay: Induction of apoptosis in human HL60 cells assessed as induction of cell differentiation marker CD61 expression at 10 uM after 120 hrs by flow cytometry; format: functional, cell-based; in short: as §4
K562 [32] = assay: Cell cycle arrest in human K562 cells by accumulation at S phase at 30 uM after 48 hrs using propidium iodide staining by FACS; format: functional; in short: as §1
K562 [33] = assay: Induction of apoptosis in human K562 cells assessed as induction of cell differentiation marker CD61 expression at 10 uM after 120 hrs by flow cytometry; format: functional, cell-based; in short: as §4
K562 [34] = assay: Cell cycle arrest in human K562 cells by accumulation at S phase at 30 uM after 24 hrs using propidium iodide staining by FACS; format: functional; in short: as §1

Compound: O=C1C[C@H](c2ccccc2)C2(C(=O)c3ccccc3C2=O)[C@H](c2ccccc2)C1
- Activity (K562 [1]): 72%
- Activity (K562 [2]): 26%
- Activity (K562 [3]): 21%
- Activity (K562 [4]): 13%
- IC50 (HL-60 [5]): 20 µM
- Activity (K562 [6]): 40%
- IC50 (K562 [7]): 98 µM
- Activity (K562 [8]): 34%
- Activity (K562 [9]): 20%
- Activity (K562 [10]): 61%
- Activity (K562 [11]): 7%
- Activity (K562 [12]): 27%
- Activity (K562 [13]): 12%
- Activity (K562 [14]): 18%

Compound: Oc1ccc(-c2cc(O)cc(O)c2)cc1
- AC50 (K562 [15]): > 80 µM
- IC50 (HL-60 [5]): > 80 µM
- IC50 (K562 [7]): > 80 µM
- AC50 (HL-60 [16]): > 80 µM

Compound: O=C1C[C@H](c2ccc(-c3ccc(O)cc3)cc2)C2(C(=O)c3ccccc3C2=O)[C@H](c2ccccc2)C1
- Activity (K562 [17]): 35%
- AC50 (K562 [15]): 25 µM
- Activity (K562 [18]): 44%
- Activity (K562 [19]): 4%
- Activity (K562 [20]): 4%
- Activity (K562 [21]): 55%
- Activity (K562 [22]): 53%
- IC50 (HL-60 [5]): 6 µM
- Activity (K562 [24]): 34%
- IC50 (K562 [7]): 8 µM
- Activity (K562 [25]): 61%
- Activity (K562 [27]): 32.8%
- Activity (K562 [28]): 2%
- AC50 (HL-60 [16]; read-out: AC50): 11 µM
- Activity (K562 [29]): 17%
- IC50 [30]: 215 µM
- Activity (K562 [32]): 61%
- Activity (K562 [34]): 39%

Continued, in another order:

- IC50 (HL-60 [5]): > 100 µM
- IC50 (K562 [7]): > 100 µM
Compound: O=C1C[C@H](c2ncc[nH]2)C2(C(=O)c3ccccc3C2=O)[C@H](c2ncc[nH]2)C1

- IC50 (HL-60 [5]): 87 µM
- IC50 (K562 [7]): > 100 µM
Compound: CC1(C)OC(=O)C2(C(=O)O1)[C@@H](c1ccc(O)cc1)CC(=O)C[C@H]2c1ccc(O)cc1

- IC50 (HL-60 [5]): > 80 µM
- IC50 (K562 [7]): > 80 µM
Compound: OCc1ccc(-c2cc(O)cc(O)c2)cc1
- AC50 (K562 [15]): > 80 µM
- AC50 (HL-60 [16]; read-out: AC50): > 80 µM

- IC50 (HL-60 [5]): 16 µM
- IC50 (K562 [7]): 8 µM
Compound: CC1(C)OC(=O)C2(C(=O)O1)[C@@H](c1ccc(-c3ccc(-c4ccc(O)cc4)cc3)cc1)CC(=O)C[C@H]2c1ccccc1
- Activity (K562 [17]): 72%
- AC50 (K562 [15]): > 100 µM
- Activity (K562 [18]): 65%
- Activity (K562 [19]): 6%
- Activity (K562 [20]): 2%
- Activity (K562 [21]): 2%
- Activity (K562 [22]): 2%
- Activity (HL-60 [23]): Active
- Activity (K562 [24]): 72%
- Activity (K562 [25]): 20%
- Activity (K562 [26]): inactive
- Activity (K562 [27]): 4.9%
- Activity (K562 [28]): 8%
- AC50 (HL-60 [16]; read-out: AC50): 32 µM
- Activity (K562 [29]): 11%
- IC50 [30]: 185 µM
- Activity (HL-60 [31]): Active
- Activity (K562 [32]): 22%
- Activity (K562 [33]): inactive
- Activity (K562 [34]): 26%

- IC50 (HL-60 [5]): 28 µM
- IC50 (K562 [7]): 73 µM
Compound: O=C1C[C@H](c2ccc(O)cc2)C2(C(=O)c3ccccc3C2=O)[C@H](c2ccc(O)cc2)C1
